Reference: article PMC7667462 (Journal of medicinal chemistry, 2019)
“Also recorded” adds a separate entry of the source.

How the values were obtained:
Clk (Cdc-like kinase) 2 = details: cited from earlier work
CK2α2β2 holoenzyme = CK2α2β2 holoenzyme (Homo sapiens, UniProt P68400); experiment: CK2 radiometric kinase assay, holoenzyme versus CK2α; format: biochemical; details: CK2β-independent peptide substrate
Outline: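 Radiometric CK2 assay comparing isolated human recombinant CK2α with the CK2α₂β₂ holoenzyme across increasing test compound concentrations, using a CK2β-independent peptide substrate. ATP was 100 μM unless stated otherwise.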

EphA4 = EphA4 (Homo sapiens, UniProt P54764); experiment: kinase selectivity profiling, residual kinase activity; format: biochemical; details: read-out: % inhibition of EphA4
Chain of EphA4 (P54764 20-986): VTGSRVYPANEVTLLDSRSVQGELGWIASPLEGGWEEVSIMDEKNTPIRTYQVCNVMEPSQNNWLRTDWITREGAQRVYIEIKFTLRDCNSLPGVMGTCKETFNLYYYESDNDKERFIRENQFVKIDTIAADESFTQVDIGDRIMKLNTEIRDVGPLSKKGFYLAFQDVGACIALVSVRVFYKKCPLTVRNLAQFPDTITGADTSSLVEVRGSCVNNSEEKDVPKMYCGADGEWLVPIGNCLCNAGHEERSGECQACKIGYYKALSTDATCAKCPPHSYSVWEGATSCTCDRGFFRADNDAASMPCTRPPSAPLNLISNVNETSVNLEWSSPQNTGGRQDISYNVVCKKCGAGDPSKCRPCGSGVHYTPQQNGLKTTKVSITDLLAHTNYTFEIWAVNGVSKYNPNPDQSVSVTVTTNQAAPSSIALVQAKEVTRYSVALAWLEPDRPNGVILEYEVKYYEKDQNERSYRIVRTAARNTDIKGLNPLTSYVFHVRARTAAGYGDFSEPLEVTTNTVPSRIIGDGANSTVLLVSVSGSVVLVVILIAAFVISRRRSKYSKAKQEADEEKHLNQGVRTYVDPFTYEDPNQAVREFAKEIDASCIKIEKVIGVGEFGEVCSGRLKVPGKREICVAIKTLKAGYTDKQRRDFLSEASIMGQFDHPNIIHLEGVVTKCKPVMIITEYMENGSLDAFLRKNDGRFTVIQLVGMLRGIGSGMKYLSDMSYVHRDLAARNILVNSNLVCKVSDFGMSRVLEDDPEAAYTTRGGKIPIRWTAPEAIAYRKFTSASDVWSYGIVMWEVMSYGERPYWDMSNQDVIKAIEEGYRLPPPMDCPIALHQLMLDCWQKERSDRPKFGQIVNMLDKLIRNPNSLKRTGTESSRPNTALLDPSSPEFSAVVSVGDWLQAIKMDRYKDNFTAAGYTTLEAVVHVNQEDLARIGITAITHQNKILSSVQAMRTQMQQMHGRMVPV
Outline: (§1)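 The test compound was profiled against a panel of 44 human kinases, with ATP set to the Km of each kinase. Remaining activity was read as % inhibition of each kinase.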

CK2α [1] = biological target: T1, CK2α (Homo sapiens, UniProt P68400); experiment: as above; format: biochemical; details: compound at 50 μM
T1 sequence (P68400 whole entry): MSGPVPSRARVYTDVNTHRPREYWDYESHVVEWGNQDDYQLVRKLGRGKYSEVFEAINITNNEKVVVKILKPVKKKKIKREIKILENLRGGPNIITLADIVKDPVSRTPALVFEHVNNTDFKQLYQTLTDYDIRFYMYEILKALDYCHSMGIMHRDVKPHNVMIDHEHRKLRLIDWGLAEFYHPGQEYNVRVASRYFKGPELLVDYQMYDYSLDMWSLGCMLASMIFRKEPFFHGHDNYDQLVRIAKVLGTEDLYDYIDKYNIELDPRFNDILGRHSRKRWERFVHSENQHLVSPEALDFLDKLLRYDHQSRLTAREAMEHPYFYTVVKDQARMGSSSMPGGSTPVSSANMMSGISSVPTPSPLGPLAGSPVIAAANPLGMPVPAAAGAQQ
Outline: as §1

pim-1 = pim-1 (Homo sapiens, UniProt P11309); experiment: as above; format: biochemical; details: read-out: % inhibition of pim-1
Chain of pim-1 (P11309 whole entry): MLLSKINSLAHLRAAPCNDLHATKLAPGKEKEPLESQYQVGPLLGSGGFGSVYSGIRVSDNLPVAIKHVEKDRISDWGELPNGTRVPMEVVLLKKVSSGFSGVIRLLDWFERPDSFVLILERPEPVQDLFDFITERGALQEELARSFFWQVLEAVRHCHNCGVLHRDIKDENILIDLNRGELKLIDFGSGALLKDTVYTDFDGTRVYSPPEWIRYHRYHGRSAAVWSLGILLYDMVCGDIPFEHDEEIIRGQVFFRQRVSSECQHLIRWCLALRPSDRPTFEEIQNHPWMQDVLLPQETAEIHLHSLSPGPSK
Outline: as §1

CK2α [2] = biological target: T1, CK2α; experiment: CK2 radiometric kinase assay; format: biochemical; details: compared with compound 2
CK2α^1–335 = biological target: T2, CK2α^1–335 (Homo sapiens, UniProt P68400); experiment: native mass spectrometry binding and competition; details: 10 μM CK2α; for binding stoichiometry to CK2α by native mass spectrometry: 100 μM IP6 or 10–40 μM 6, 5% DMSO
T2 sequence (P68400 1-335): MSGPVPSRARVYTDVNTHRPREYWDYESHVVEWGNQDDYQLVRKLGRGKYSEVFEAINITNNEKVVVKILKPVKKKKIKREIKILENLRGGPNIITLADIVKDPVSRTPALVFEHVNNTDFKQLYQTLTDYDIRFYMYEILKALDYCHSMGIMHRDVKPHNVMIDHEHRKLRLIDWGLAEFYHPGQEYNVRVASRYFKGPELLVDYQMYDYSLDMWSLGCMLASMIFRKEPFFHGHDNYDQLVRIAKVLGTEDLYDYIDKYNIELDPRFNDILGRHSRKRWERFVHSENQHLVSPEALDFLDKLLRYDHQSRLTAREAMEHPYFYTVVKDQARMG

CK2α [3] = biological target: T1, CK2α; experiment: NMR Saturation Transfer Difference; format: binding; details: compound 500 μM, CK2α 5 μM
water solubility = format: physicochemical; details: qualitative, relative to the other compounds of the series
MLCK (MLCK2) = biological target: T3, MLCK (MLCK2) (Homo sapiens, UniProt Q32MK0); experiment: kinase selectivity profiling, residual kinase activity; format: biochemical; details: read-out: % inhibition of MLCK
T3 sequence (Q32MK0 1-819): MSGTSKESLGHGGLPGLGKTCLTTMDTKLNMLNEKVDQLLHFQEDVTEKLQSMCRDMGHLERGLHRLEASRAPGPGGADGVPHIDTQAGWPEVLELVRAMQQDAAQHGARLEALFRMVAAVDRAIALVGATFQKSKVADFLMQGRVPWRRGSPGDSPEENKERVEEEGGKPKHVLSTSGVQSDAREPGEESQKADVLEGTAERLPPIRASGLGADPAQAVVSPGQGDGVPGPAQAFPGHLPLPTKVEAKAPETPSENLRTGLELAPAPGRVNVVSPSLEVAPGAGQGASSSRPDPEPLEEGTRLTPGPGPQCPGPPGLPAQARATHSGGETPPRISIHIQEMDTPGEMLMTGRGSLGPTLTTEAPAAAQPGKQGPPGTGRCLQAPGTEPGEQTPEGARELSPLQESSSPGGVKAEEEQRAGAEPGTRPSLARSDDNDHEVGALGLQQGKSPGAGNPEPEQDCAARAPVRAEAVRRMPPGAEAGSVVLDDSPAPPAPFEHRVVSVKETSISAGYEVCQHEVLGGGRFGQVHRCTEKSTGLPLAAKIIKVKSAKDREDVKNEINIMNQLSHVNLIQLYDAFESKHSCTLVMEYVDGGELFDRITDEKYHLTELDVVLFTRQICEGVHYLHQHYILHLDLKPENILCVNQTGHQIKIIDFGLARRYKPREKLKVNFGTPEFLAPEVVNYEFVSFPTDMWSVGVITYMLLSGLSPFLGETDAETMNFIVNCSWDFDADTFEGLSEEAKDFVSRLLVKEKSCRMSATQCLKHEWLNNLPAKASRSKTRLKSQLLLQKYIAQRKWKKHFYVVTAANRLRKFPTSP
Outline: as §1

Clk4 = Clk4 (Homo sapiens, UniProt Q9HAZ1); experiment: as above; format: biochemical; details: read-out: % inhibition of Clk4
Chain of Clk4 (Q9HAZ1 whole entry): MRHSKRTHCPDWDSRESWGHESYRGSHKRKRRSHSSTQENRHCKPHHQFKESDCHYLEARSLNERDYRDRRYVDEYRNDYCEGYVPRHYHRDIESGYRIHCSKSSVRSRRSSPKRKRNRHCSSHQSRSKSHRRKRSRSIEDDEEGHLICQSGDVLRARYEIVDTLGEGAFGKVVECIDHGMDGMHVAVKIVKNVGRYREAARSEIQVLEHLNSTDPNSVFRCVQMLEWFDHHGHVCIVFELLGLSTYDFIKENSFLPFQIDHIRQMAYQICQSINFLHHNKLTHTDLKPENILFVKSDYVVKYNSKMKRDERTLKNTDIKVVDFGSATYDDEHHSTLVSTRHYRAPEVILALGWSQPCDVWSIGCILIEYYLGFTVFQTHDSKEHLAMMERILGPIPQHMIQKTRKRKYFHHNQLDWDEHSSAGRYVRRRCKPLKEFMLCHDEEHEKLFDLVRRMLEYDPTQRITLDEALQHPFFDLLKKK
Outline: as §1

ACVR1 (ALK2) = biological target: T4, ACVR1 (ALK2) (Homo sapiens, UniProt Q04771); experiment: as above; format: biochemical; details: read-out: % inhibition of ACVR1
T4 sequence (Q04771 21-509): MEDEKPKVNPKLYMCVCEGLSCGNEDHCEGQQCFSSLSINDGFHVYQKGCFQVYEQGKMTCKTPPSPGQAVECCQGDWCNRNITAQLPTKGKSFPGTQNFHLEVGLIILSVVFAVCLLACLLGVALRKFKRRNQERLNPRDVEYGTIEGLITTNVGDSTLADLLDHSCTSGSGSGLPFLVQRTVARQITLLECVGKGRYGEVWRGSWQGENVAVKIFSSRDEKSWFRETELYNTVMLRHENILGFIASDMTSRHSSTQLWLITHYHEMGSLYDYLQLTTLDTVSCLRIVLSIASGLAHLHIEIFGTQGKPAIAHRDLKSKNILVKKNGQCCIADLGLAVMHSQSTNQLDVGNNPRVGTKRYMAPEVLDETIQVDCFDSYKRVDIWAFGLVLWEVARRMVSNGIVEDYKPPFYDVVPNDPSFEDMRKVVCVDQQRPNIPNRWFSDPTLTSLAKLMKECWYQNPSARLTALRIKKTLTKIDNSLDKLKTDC
Outline: as §1

Clk2 = Clk2 (Homo sapiens, UniProt P49760); experiment: as above; format: biochemical; details: read-out: % inhibition of Clk2
Chain of Clk2 (P49760 whole entry): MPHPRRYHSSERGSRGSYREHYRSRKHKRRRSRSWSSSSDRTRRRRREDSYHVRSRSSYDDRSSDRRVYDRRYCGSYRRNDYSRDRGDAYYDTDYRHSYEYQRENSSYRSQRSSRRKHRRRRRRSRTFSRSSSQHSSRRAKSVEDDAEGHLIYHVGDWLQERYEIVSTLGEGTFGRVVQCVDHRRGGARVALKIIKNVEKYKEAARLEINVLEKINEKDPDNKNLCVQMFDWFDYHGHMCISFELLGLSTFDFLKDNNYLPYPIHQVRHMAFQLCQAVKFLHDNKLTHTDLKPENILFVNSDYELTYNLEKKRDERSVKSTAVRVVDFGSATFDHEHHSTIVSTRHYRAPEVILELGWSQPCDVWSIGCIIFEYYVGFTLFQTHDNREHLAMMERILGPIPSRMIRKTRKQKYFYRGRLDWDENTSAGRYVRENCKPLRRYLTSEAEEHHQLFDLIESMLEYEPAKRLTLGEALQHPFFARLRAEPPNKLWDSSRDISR
Outline: as §1

Dyrk1A = Dyrk1A (Homo sapiens, UniProt Q13627); experiment: as above; format: biochemical; details: read-out: % inhibition of Dyrk1A
Outline: as §1

GSK3β = GSK3β (Homo sapiens, UniProt P49841); experiment: as above; format: biochemical; details: read-out: % inhibition of GSK3β
Chain of GSK3β (P49841 whole entry): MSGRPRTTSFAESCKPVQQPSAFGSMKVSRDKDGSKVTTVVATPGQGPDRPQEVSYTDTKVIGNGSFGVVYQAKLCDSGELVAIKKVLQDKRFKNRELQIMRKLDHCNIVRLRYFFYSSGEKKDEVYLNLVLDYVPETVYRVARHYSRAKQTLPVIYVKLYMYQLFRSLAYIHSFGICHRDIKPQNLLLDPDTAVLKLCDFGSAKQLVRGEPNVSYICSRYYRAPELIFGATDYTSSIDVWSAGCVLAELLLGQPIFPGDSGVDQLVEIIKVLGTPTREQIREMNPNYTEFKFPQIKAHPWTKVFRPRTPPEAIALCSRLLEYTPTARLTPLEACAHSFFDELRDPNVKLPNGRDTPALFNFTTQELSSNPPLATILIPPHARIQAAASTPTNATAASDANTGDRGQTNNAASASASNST
Outline: as §1

Chain of CK2α2β2 holoenzyme (P68400 whole entry): as the sequence (P68400 whole entry) above
Chain of CK2α2β2 holoenzyme (P67870 whole entry partner): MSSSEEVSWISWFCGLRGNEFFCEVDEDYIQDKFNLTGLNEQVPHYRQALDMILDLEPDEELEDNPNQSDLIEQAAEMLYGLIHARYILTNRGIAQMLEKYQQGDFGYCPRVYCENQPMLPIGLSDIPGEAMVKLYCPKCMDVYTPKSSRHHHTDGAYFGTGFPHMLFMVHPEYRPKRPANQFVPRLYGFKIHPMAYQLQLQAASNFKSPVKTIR

## O=C(O)c1ccc2c(c1)nc(Nc1cccc(Cl)c1)c1ccncc12 [CX-4945, 5-(3-chlorophenylamino)benzo[c][2,6]naphthyridine-8-carboxylic acid]
Clk (Cdc-like kinase) 2
  IC50: 4 nM

## O=C(O)c1cccc(Nc2nc(-c3cccc([N+](=O)[O-])c3)cs2)c1 [Compound 1, 3-((4-(3-nitrophenyl)thiazol-2-yl)amino)benzoic acid]
CK2α2β2 holoenzyme
  inhibition of CK2α2β2 holoenzyme compared with CK2α: inhibited to the same extent

## O=C(O)c1ccc(Nc2nc(-c3cccc([N+](=O)[O-])c3)cs2)cc1 [Compound 2, 4-((4-(3-nitrophenyl)thiazol-2-yl)amino)benzoic acid]
EphA4
  inhibition at 50 µM: 55%
CK2α [1]
  inhibition of CK2α: full inhibition
pim-1
  inhibition at 50 µM: 54%

## O=[N+]([O-])c1cccc(-c2csc(Nc3ccccc3)n2)c1 [Compound 3, [4-(3-Nitro-phenyl)-thiazol-2-yl]-phenyl-amine]
CK2α [2]
  CK2α inhibitory activity, in words (SAR): significant loss of activity

## COC(=O)c1ccc(Nc2nc(-c3cccc([N+](=O)[O-])c3)cs2)cc1 [Compound 4, 4-[4-(3-Nitro-phenyl)-thiazol-2-ylamino]-benzoic acid methyl ester]
CK2α [2]
  CK2α inhibitory activity, in words (SAR): significant loss of activity

## O=C(O)c1ccc(Nc2nccs2)cc1 [Compound 5, 4-(Thiazol-2-ylamino)-benzoic acid]
CK2α [2]
  CK2α inhibitory activity, in words (SAR): complete lack of activity

## O=C(O)c1ccc(Nc2nc(-c3ccccc3)cs2)cc1 [Compound 6, 4-(4-Phenyl-thiazol-2-ylamino)-benzoic acid]
CK2α^1–335
  binding stoichiometry to CK2α by native mass spectrometry: various stoichiometries
CK2α^1–335; 10 μM compound, 100 μM IP6
  native MS competition with IP6 for binding to CK2α: competitive ligand of IP6
CK2α [3]; AMP-PNP 500 μM
  STD NMR competition with AMP-PNP for binding to CK2α: AMP-PNP was not able to bind to CK2α in the presence of 2-aminothiazole 6
CK2α [3]; CX-4945 100 μM
  STD NMR competition with CX-4945 for binding to CK2α: did not bind to the same site as CX-4945
Water solubility
  water solubility: superior water solubility; also recorded: relatively good solubility in water

## O=C(O)c1ccc(Nc2nc(-c3cccc(Br)c3)cs2)cc1 [Compound 7, 4-[4-(3-Bromo-phenyl)-thiazol-2-ylamino]-benzoic acid]
MLCK (MLCK2)
  inhibition at 50 µM: 61%
Clk4
  inhibition at 50 µM: 61%
EphA4
  inhibition at 50 µM: 73%
ACVR1 (ALK2)
  inhibition at 50 µM: 66%
Clk2
  inhibition at 50 µM: ~30%
Dyrk1A
  inhibition at 50 µM: ~30%
GSK3β
  inhibition at 50 µM: 71%

## O=C(O)c1ccc(Nc2nc(-c3ccccn3)cs2)cc1 [Compound 9, 4-(4-Pyridin-2-yl-thiazol-2-ylamino)-benzoic acid]
Water solubility
  water solubility: superior water solubility; also recorded: relatively good solubility in water

## O=P(O)(O)OC1C(OP(=O)(O)O)C(OP(=O)(O)O)C(OP(=O)(O)O)C(OP(=O)(O)O)C1OP(=O)(O)O (stereo not shown) [IP6, inositol hexakisphosphate, reference compound]
CK2α^1–335
  binding stoichiometry to CK2α by native mass spectrometry: 1:1 and 1:2 stoichiometry
